Measured values as given in ChEMBL document CHEMBL4033721, “Design, synthesis and evaluation of indole-2-carboxamides with pan anti-mycobacterial activity” (Bioorg Med Chem, 2017).
In brackets after ≈: the same amount, converted by molar mass.

Test system: Mycobacteroides abscessus
Test: Antimycobacterial activity against Mycobacterium abscessus ATCC 19977 after 8 days by resazurin microtiter based colorimetric assay
Type: functional
Conditions: ATCC 19977, 192 h
Outline: (§1)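 Resazurin microtiter plate MIC, read by visual scan for growth, in Mueller Hinton II broth. Strains include clinical isolates of M. abscessus complex, M. chelonae, M. avium, M. intracellulare, M. xenopi, P. aeruginosa PAO-1 and S. aureus ATCC 25923.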

| SMILES | MIC |
| --- | --- |
| CCCCCCCNC(=O)c1cc2c(C)cc(C)cc2[nH]1 | > 32 µg/mL |
| CC1CCC(NC(=O)c2cc3ccccc3[nH]2)CC1 (mixture of isomers) | > 32 µg/mL |
| CC(NC(=O)c1cc2ccccc2[nH]1)C12CC3CC(CC(C3)C1)C2 (stereo unspecified) | 16 µg/mL (≈ 49.6 µM) |
| O=C(NC1C2CC3CC(C2)CC1C3)c1cc2ccccc2[nH]1 (stereo unspecified) | > 32 µg/mL |
| CCCCCCCCNC(=O)c1cc2c(C)cc(C)cc2[nH]1 | > 32 µg/mL |
| CCC12CC3CC(C1)CC(NC(=O)c1cc4c(C)cc(C)cc4[nH]1)(C3)C2 | > 32 µg/mL |

Test system: Mycobacteroides abscessus
Test: Antimycobacterial activity against Mycobacterium abscessus isolate DCI 21 after 8 days by resazurin microtiter based colorimetric assay
Type: functional
Conditions: isolate DCI 21, 192 h
Outline: as §1

| SMILES | MIC |
| --- | --- |
| CCCCCCCNC(=O)c1cc2c(C)cc(C)cc2[nH]1 | > 32 µg/mL |
| CC1CCC(NC(=O)c2cc3ccccc3[nH]2)CC1 (mixture of isomers) | > 32 µg/mL |
| CC(NC(=O)c1cc2ccccc2[nH]1)C12CC3CC(CC(C3)C1)C2 (stereo unspecified) | 16 µg/mL (≈ 49.6 µM) |
| O=C(NC1C2CC3CC(C2)CC1C3)c1cc2ccccc2[nH]1 (stereo unspecified) | > 32 µg/mL |
| CCCCCCCCNC(=O)c1cc2c(C)cc(C)cc2[nH]1 | > 32 µg/mL |
| CCC12CC3CC(C1)CC(NC(=O)c1cc4c(C)cc(C)cc4[nH]1)(C3)C2 | > 32 µg/mL |

Test system: not listed separately
Test: Antimycobacterial activity against Mycobacterium massiliense isolate CIP108297 after 8 days by resazurin microtiter based colorimetric assay
Type: functional, Mycobacterium abscessus subsp. massiliense
Conditions: Mycobacteroides abscessus, isolate CIP108297, 192 h
Outline: as §1

| SMILES | MIC |
| --- | --- |
| CCCCCCCNC(=O)c1cc2c(C)cc(C)cc2[nH]1 | > 32 µg/mL |
| CC1CCC(NC(=O)c2cc3ccccc3[nH]2)CC1 (mixture of isomers) | 16 µg/mL |
| CC(NC(=O)c1cc2ccccc2[nH]1)C12CC3CC(CC(C3)C1)C2 (stereo unspecified) | 8 µg/mL (≈ 24.8 µM) |
| O=C(NC1C2CC3CC(C2)CC1C3)c1cc2ccccc2[nH]1 (stereo unspecified) | > 32 µg/mL |
| CCCCCCCCNC(=O)c1cc2c(C)cc(C)cc2[nH]1 | > 32 µg/mL |
| CCC12CC3CC(C1)CC(NC(=O)c1cc4c(C)cc(C)cc4[nH]1)(C3)C2 | > 32 µg/mL |

Test system: not listed separately
Test: Antimycobacterial activity against Mycobacterium massiliense isolate CRM0019 after 8 days by resazurin microtiter based colorimetric assay
Type: functional, Mycobacterium abscessus subsp. massiliense
Conditions: Mycobacteroides abscessus, isolate CRM0019, 192 h
Outline: as §1

| SMILES | MIC |
| --- | --- |
| CCCCCCCNC(=O)c1cc2c(C)cc(C)cc2[nH]1 | > 32 µg/mL |
| CC1CCC(NC(=O)c2cc3ccccc3[nH]2)CC1 (mixture of isomers) | 16 µg/mL |
| CC(NC(=O)c1cc2ccccc2[nH]1)C12CC3CC(CC(C3)C1)C2 (stereo unspecified) | 8 µg/mL (≈ 24.8 µM) |
| O=C(NC1C2CC3CC(C2)CC1C3)c1cc2ccccc2[nH]1 (stereo unspecified) | 32 µg/mL (≈ 109 µM) |
| CCCCCCCCNC(=O)c1cc2c(C)cc(C)cc2[nH]1 | > 32 µg/mL |
| CCC12CC3CC(C1)CC(NC(=O)c1cc4c(C)cc(C)cc4[nH]1)(C3)C2 | > 32 µg/mL |

Test system: not listed separately
Test: Antimycobacterial activity against Mycobacterium bolletii ATCC 14472 after 8 days by resazurin microtiter based colorimetric assay
Type: functional
Conditions: Mycobacteroides abscessus, ATCC 14472, 192 h
Outline: as §1

| SMILES | MIC |
| --- | --- |
| CCCCCCCNC(=O)c1cc2c(C)cc(C)cc2[nH]1 | 32 µg/mL (≈ 112 µM) |
| CC1CCC(NC(=O)c2cc3ccccc3[nH]2)CC1 (mixture of isomers) | 16 µg/mL |
| CC(NC(=O)c1cc2ccccc2[nH]1)C12CC3CC(CC(C3)C1)C2 (stereo unspecified) | 16 µg/mL (≈ 49.6 µM) |
| O=C(NC1C2CC3CC(C2)CC1C3)c1cc2ccccc2[nH]1 (stereo unspecified) | 32 µg/mL (≈ 109 µM) |
| CCCCCCCCNC(=O)c1cc2c(C)cc(C)cc2[nH]1 | > 32 µg/mL |
| CCC12CC3CC(C1)CC(NC(=O)c1cc4c(C)cc(C)cc4[nH]1)(C3)C2 | > 32 µg/mL |

Test system: Mycobacteroides chelonae
Test: Antimycobacterial activity against Mycobacterium chelonae ATCC 35752 after 8 days by resazurin microtiter based colorimetric assay
Type: functional
Conditions: ATCC 35752, 192 h
Outline: as §1

| SMILES | MIC |
| --- | --- |
| CCCCCCCNC(=O)c1cc2c(C)cc(C)cc2[nH]1 | > 32 µg/mL |
| CC1CCC(NC(=O)c2cc3ccccc3[nH]2)CC1 (mixture of isomers) | 16 µg/mL |
| CC(NC(=O)c1cc2ccccc2[nH]1)C12CC3CC(CC(C3)C1)C2 (stereo unspecified) | 2 µg/mL (≈ 6.2 µM) |
| O=C(NC1C2CC3CC(C2)CC1C3)c1cc2ccccc2[nH]1 (stereo unspecified) | > 32 µg/mL |
| CCCCCCCCNC(=O)c1cc2c(C)cc(C)cc2[nH]1 | > 32 µg/mL |
| CCC12CC3CC(C1)CC(NC(=O)c1cc4c(C)cc(C)cc4[nH]1)(C3)C2 | > 32 µg/mL |

Test system: Mycobacterium tuberculosis
Test: Antimycobacterial activity against Mycobacterium tuberculosis H37Rv MC2-6206 after 8 days by resazurin microtiter based colorimetric assay
Type: functional
Conditions: H37Rv MC2-6206, 192 h
Outline: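 MIC was measured by resazurin microtiter colorimetric assay with visual growth scoring. Medium was 7H9-ADC–0.05% tyloxapol with 0.2% casaminoacids, 48 µg/ml pantothenate and 50 µg/ml L-leucine.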

| SMILES | MIC |
| --- | --- |
| CCCCCCCNC(=O)c1cc2c(C)cc(C)cc2[nH]1 | > 5 µg/mL |
| CC1CCC(NC(=O)c2cc3ccccc3[nH]2)CC1 (mixture of isomers) | 5 µg/mL |
| CC(NC(=O)c1cc2ccccc2[nH]1)C12CC3CC(CC(C3)C1)C2 (stereo unspecified) | > 5 µg/mL |
| O=C(NC1C2CC3CC(C2)CC1C3)c1cc2ccccc2[nH]1 (stereo unspecified) | 0.39 µg/mL (≈ 1.32 µM) |
| CCCCCCCCNC(=O)c1cc2c(C)cc(C)cc2[nH]1 | > 20 µg/mL |
| CCC12CC3CC(C1)CC(NC(=O)c1cc4c(C)cc(C)cc4[nH]1)(C3)C2 | 0.039 µg/mL (≈ 0.111 µM) |

Test system: Mycolicibacterium smegmatis
Test: Antimycobacterial activity against Mycobacterium smegmatis isolate MC2 155 after 8 days by resazurin microtiter based colorimetric assay
Type: functional
Conditions: str. MC2 155, 192 h

| SMILES | MIC |
| --- | --- |
| CCCCCCCNC(=O)c1cc2c(C)cc(C)cc2[nH]1 | 5 µg/mL (≈ 17.5 µM) |
| CC1CCC(NC(=O)c2cc3ccccc3[nH]2)CC1 (mixture of isomers) | 12.5 µg/mL |
| CC(NC(=O)c1cc2ccccc2[nH]1)C12CC3CC(CC(C3)C1)C2 (stereo unspecified) | > 20 µg/mL |
| O=C(NC1C2CC3CC(C2)CC1C3)c1cc2ccccc2[nH]1 (stereo unspecified) | > 25 µg/mL |
| CCCCCCCCNC(=O)c1cc2c(C)cc(C)cc2[nH]1 | 2.5 to 5 µg/mL (≈ 8.32 to 16.6 µM) |
| CCC12CC3CC(C1)CC(NC(=O)c1cc4c(C)cc(C)cc4[nH]1)(C3)C2 | > 20 µg/mL |

Test system: Mycobacterium avium
Test: Antimycobacterial activity against Mycobacterium avium isolate 104 after 8 days by resazurin microtiter based colorimetric assay
Type: functional
Conditions: isolate 104, 192 h
Outline: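 M. avium 104 MICs were read by resazurin microtiter colorimetric assay in 96-well plates, with growth scored visually, in Mueller Hinton II medium.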

| SMILES | MIC |
| --- | --- |
| CCCCCCCNC(=O)c1cc2c(C)cc(C)cc2[nH]1 | > 32 µg/mL |
| CC1CCC(NC(=O)c2cc3ccccc3[nH]2)CC1 (mixture of isomers) | > 32 µg/mL |
| CC(NC(=O)c1cc2ccccc2[nH]1)C12CC3CC(CC(C3)C1)C2 (stereo unspecified) | > 32 µg/mL |
| O=C(NC1C2CC3CC(C2)CC1C3)c1cc2ccccc2[nH]1 (stereo unspecified) | > 32 µg/mL |
| CCCCCCCCNC(=O)c1cc2c(C)cc(C)cc2[nH]1 | > 32 µg/mL |
| CCC12CC3CC(C1)CC(NC(=O)c1cc4c(C)cc(C)cc4[nH]1)(C3)C2 | > 32 µg/mL |

Test system: Mycobacterium avium-intracellulare
Test: Antimycobacterial activity against Mycobacterium avium-intracellulare isolate 1956 after 8 days by resazurin microtiter based colorimetric assay
Type: functional
Conditions: isolate 1956, 192 h
Outline: as §1

| SMILES | MIC |
| --- | --- |
| CCCCCCCNC(=O)c1cc2c(C)cc(C)cc2[nH]1 | > 32 µg/mL |
| CC1CCC(NC(=O)c2cc3ccccc3[nH]2)CC1 (mixture of isomers) | > 32 µg/mL |
| CC(NC(=O)c1cc2ccccc2[nH]1)C12CC3CC(CC(C3)C1)C2 (stereo unspecified) | 32 µg/mL (≈ 99.2 µM) |
| O=C(NC1C2CC3CC(C2)CC1C3)c1cc2ccccc2[nH]1 (stereo unspecified) | > 32 µg/mL |
| CCCCCCCCNC(=O)c1cc2c(C)cc(C)cc2[nH]1 | > 32 µg/mL |
| CCC12CC3CC(C1)CC(NC(=O)c1cc4c(C)cc(C)cc4[nH]1)(C3)C2 | > 32 µg/mL |

Test system: Mycobacterium xenopi
Test: Antimycobacterial activity against wild type Mycobacterium xenopi isolate 4042 after 8 days by resazurin microtiter based colorimetric assay
Type: functional
Conditions: isolate 4042, 192 h
Outline: as §1

| SMILES | MIC |
| --- | --- |
| CCCCCCCNC(=O)c1cc2c(C)cc(C)cc2[nH]1 | > 32 µg/mL |
| CC1CCC(NC(=O)c2cc3ccccc3[nH]2)CC1 (mixture of isomers) | 16 µg/mL |
| CC(NC(=O)c1cc2ccccc2[nH]1)C12CC3CC(CC(C3)C1)C2 (stereo unspecified) | 8 µg/mL (≈ 24.8 µM) |
| O=C(NC1C2CC3CC(C2)CC1C3)c1cc2ccccc2[nH]1 (stereo unspecified) | 2 µg/mL (≈ 6.79 µM) |
| CCCCCCCCNC(=O)c1cc2c(C)cc(C)cc2[nH]1 | > 32 µg/mL |
| CCC12CC3CC(C1)CC(NC(=O)c1cc4c(C)cc(C)cc4[nH]1)(C3)C2 | > 32 µg/mL |
